Laboratory results taken from ChEMBL document CHEMBL4689842, “EUbOPEN Chemogenomics Library wave 1” (2021).

Tested on: Fibroblast
Assay: Multiplex assay against human fibroblast
Assay type: toxicity, cell-based
Procedure, shortened: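 Live cells were stained at seeding with Hoechst33342, BioTracker Green Microtubule Cytoskeleton Dye, MitoTracker Red and Annexin V Alexa Fluor 680. Following compound addition, they were imaged on a CQ1 microscope at 37°C and 5% CO2 and gated by CellPathfinder machine learning into Hoechst high-intensity objects or normal cells, with normal cells split into healthy, pyknosed or fragmented nuclei and pyknosed cells into mitotic or apoptotic. Tubulin, mitochondrial-mass and membrane-permeability phenotypes are per cents of healthy-nucleus cells.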

[1] = 12 h, 1 µM, compound concentration 1 uM, replicate 1
[2] = 12 h, 1 µM, compound concentration 1 uM, replicate 2
[3] = 12 h, 10 µM, compound concentration 10 uM, replicate 1
[4] = 12 h, 10 µM, compound concentration 10 uM, replicate 2
[5] = 24 h, 1 µM, compound concentration 1 uM, replicate 1
[6] = 24 h, 1 µM, compound concentration 1 uM, replicate 2
[7] = 24 h, 10 µM, compound concentration 10 uM, replicate 1
[8] = 24 h, 10 µM, compound concentration 10 uM, replicate 2
[9] = 48 h, 1 µM, compound concentration 1 uM, replicate 1
[10] = 48 h, 1 µM, compound concentration 1 uM, replicate 2
[11] = 48 h, 10 µM, compound concentration 10 uM, replicate 1
[12] = 48 h, 10 µM, compound concentration 10 uM, replicate 2

## CN1C2CCC1CC(OC(c1ccc(F)cc1)c1ccc(F)cc1)C2.Cl (centres undefined)
[1]
  Population Apoptotic (%): 53%
  Population Fragmented Nuclei (%): 26%
  Population Healthy Nuclei (%): 45%
  Population Hoechst High Intensity Objects (%): 12%
  Population Membrane Permeable-Phenotype (%): 21%
  Population Mitochondria Different-Phenotype (%): 11%
  Population Mitotic Cells (%): 46%
  Population Normal (%): 87%
  Population Pyknosed Nuclei (%): 27%
  Population Tubulin-Different-Phenotype (%): 52%
  Total Cell Count: 106
[2]
  Population Apoptotic (%): 100%
  Population Fragmented Nuclei (%): 5%
  Population Healthy Nuclei (%): 92%
  Population Hoechst High Intensity Objects (%): 2%
  Population Membrane Permeable-Phenotype (%): 3%
  Population Mitochondria Different-Phenotype (%): 4%
  Population Mitotic Cells (%): 0%
  Population Normal (%): 97%
  Population Pyknosed Nuclei (%): 1%
  Population Tubulin-Different-Phenotype (%): 8%
  Total Cell Count: 69
[3]
  Population Apoptotic (%): 64%
  Population Fragmented Nuclei (%): 31%
  Population Healthy Nuclei (%): 50%
  Population Hoechst High Intensity Objects (%): 9%
  Population Mitochondria Different-Phenotype (%): 37%
  Population Mitotic Cells (%): 36%
  Population Normal (%): 90%
  Population Pyknosed Nuclei (%): 18%
  Population Tubulin-Different-Phenotype (%): 68%
  Total Cell Count: 148
[4]
  Population Apoptotic (%): 80%
  Population Fragmented Nuclei (%): 8%
  Population Healthy Nuclei (%): 78%
  Population Hoechst High Intensity Objects (%): 6%
  Population Membrane Permeable-Phenotype (%): 10%
  Population Mitochondria Different-Phenotype (%): 89%
  Population Mitotic Cells (%): 20%
  Population Normal (%): 93%
  Population Pyknosed Nuclei (%): 13%
  Population Tubulin-Different-Phenotype (%): 49%
  Total Cell Count: 78
[5]
  Population Apoptotic (%): 53%
  Population Fragmented Nuclei (%): 24%
  Population Healthy Nuclei (%): 58%
  Population Hoechst High Intensity Objects (%): 13%
  Population Membrane Permeable-Phenotype (%): 26%
  Population Mitochondria Different-Phenotype (%): 4%
  Population Mitotic Cells (%): 46%
  Population Normal (%): 86%
  Population Pyknosed Nuclei (%): 17%
  Population Tubulin-Different-Phenotype (%): 58%
  Total Cell Count: 99
[6]
  Population Apoptotic (%): 20%
  Population Fragmented Nuclei (%): 3%
  Population Healthy Nuclei (%): 90%
  Population Hoechst High Intensity Objects (%): 2%
  Population Membrane Permeable-Phenotype (%): 4%
  Population Mitotic Cells (%): 80%
  Population Normal (%): 97%
  Population Pyknosed Nuclei (%): 6%
  Population Tubulin-Different-Phenotype (%): 8%
  Total Cell Count: 82
[7]
  Population Apoptotic (%): 38%
  Population Fragmented Nuclei (%): 38%
  Population Healthy Nuclei (%): 45%
  Population Hoechst High Intensity Objects (%): 17%
  Population Membrane Permeable-Phenotype (%): 15%
  Population Mitochondria Different-Phenotype (%): 40%
  Population Mitotic Cells (%): 61%
  Population Normal (%): 82%
  Population Pyknosed Nuclei (%): 15%
  Population Tubulin-Different-Phenotype (%): 60%
  Total Cell Count: 160
[8]
  Population Apoptotic (%): 80%
  Population Fragmented Nuclei (%): 16%
  Population Healthy Nuclei (%): 64%
  Population Hoechst High Intensity Objects (%): 3%
  Population Membrane Permeable-Phenotype (%): 6%
  Population Mitochondria Different-Phenotype (%): 78%
  Population Mitotic Cells (%): 20%
  Population Normal (%): 96%
  Population Pyknosed Nuclei (%): 19%
  Population Tubulin-Different-Phenotype (%): 25%
  Total Cell Count: 107
[9]
  Population Apoptotic (%): 28%
  Population Fragmented Nuclei (%): 34%
  Population Healthy Nuclei (%): 52%
  Population Hoechst High Intensity Objects (%): 13%
  Population Membrane Permeable-Phenotype (%): 22%
  Population Mitochondria Different-Phenotype (%): 1%
  Population Mitotic Cells (%): 71%
  Population Normal (%): 86%
  Population Pyknosed Nuclei (%): 12%
  Population Tubulin-Different-Phenotype (%): 45%
  Total Cell Count: 126
[10]
  Population Apoptotic (%): 0%
  Population Healthy Nuclei (%): 64%
  Population Hoechst High Intensity Objects (%): 11%
  Population Membrane Permeable-Phenotype (%): 9%
  Population Mitochondria Different-Phenotype (%): 6%
  Population Mitotic Cells (%): 100%
  Population Normal (%): 88%
  Population Pyknosed Nuclei (%): 0%
  Population Tubulin-Different-Phenotype (%): 47%
  Total Cell Count: 127
[11]
  Population Apoptotic (%): 80%
  Population Fragmented Nuclei (%): 47%
  Population Healthy Nuclei (%): 45%
  Population Hoechst High Intensity Objects (%): 25%
  Population Membrane Permeable-Phenotype (%): 9%
  Population Mitochondria Different-Phenotype (%): 27%
  Population Mitotic Cells (%): 20%
  Population Normal (%): 74%
  Population Pyknosed Nuclei (%): 7%
  Population Tubulin-Different-Phenotype (%): 78%
  Total Cell Count: 191
[12]
  Population Apoptotic (%): 100%
  Population Fragmented Nuclei (%): 64%
  Population Healthy Nuclei (%): 35%
  Population Hoechst High Intensity Objects (%): 16%
  Population Membrane Permeable-Phenotype (%): 11%
  Population Mitochondria Different-Phenotype (%): 18%
  Population Mitotic Cells (%): 0%
  Population Normal (%): 83%
  Population Pyknosed Nuclei (%): 0%
  Population Tubulin-Different-Phenotype (%): 79%
  Total Cell Count: 259
